Results from ChEMBL document CHEMBL3244256 (J Med Chem, 1979).

Assays:
Mus musculus [1] = experiment: Antiradiation activity in ip dosed whole-body gamma-irradiated mouse assessed as mouse survival compound administered 30 mins prior irradiation measured after 30 days relative to control; type: functional
Procedure, shortened: (§1)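 Mice were dosed ip or po with compound in water, or in physiological saline containing 0.3% methylcellulose and 0.1% Tween 80, usually at pH 5–7. Dosing came 15, 30 or 60 min before whole-body ¹³⁷Cs γ irradiation (141.5 rd/min; 849 rd for most compounds). The dose reported is the lowest giving the highest survival rate. Read-out was % survival at 30 days.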

Mus musculus [2] = experiment: Antiradiation activity in ip dosed whole-body gamma-irradiated mouse assessed as increase in mouse survival rate compound administered 30 mins prior irradiation; type: functional; settings: light or radiation study, read-out: MED; procedure, shortened: as §1
[3] = Toxicity ip dosed whole-body gamma-irradiated mouse compound administered 30 mins prior irradiation; type: organism-based; settings: in vivo
Mus musculus [4] = experiment: Antiradiation activity in ip dosed whole-body gamma-irradiated mouse assessed as mouse survival compound administered 15 mins prior irradiation measured after 30 days relative to control; type: functional; procedure, shortened: as §1
Mus musculus [5] = experiment: Antiradiation activity in po dosed whole-body gamma-irradiated mouse assessed as mouse survival compound administered 30 mins prior irradiation measured after 30 days relative to control; type: functional; procedure, shortened: as §1
Mus musculus [6] = experiment: Antiradiation activity in po dosed whole-body gamma-irradiated mouse assessed as increase in mouse survival rate compound administered 30 mins prior irradiation; type: functional; settings: light or radiation study, read-out: MED; procedure, shortened: as §1
Mus musculus [7] = experiment: Protective index, ratio of LD50 for mouse to ED50 for antiradiation activity in ip dosed whole-body gamma-irradiated mouse
Procedure, shortened: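 After ip dosing and whole-body ¹³⁷Cs γ irradiation (141.5 rd/min), ED50 (dose for 50% survival) was estimated from log dose-probit survival plots. Protective index was approximated as approx LD50 (mg/kg) × 1.5 / ED50 (mg/kg).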

[8] = Toxicity po dosed whole-body gamma-irradiated mouse compound administered 30 mins prior irradiation; type: organism-based; settings: in vivo
Mus musculus [9] = experiment: Antiradiation activity in ip dosed whole-body gamma-irradiated mouse assessed as increase in mouse survival rate compound administered 15 mins prior irradiation; type: functional; settings: light or radiation study; procedure, shortened: as §1
[10] = Toxicity ip dosed whole-body gamma-irradiated mouse compound administered 15 mins prior irradiation; type: organism-based; settings: in vivo

SMILES | Survival (Mus musculus [1]) [%] | minimal effective dose (Mus musculus [2]) [mg/kg] | LD50 at 0.5 h [3] [mg/kg] | Survival (Mus musculus [4]) [%] | Survival (Mus musculus [5]) [%] | minimal effective dose (Mus musculus [6]) [mg/kg] | PI (Mus musculus [7]) | LD50 at 0.5 h [8] [mg/kg] | ED50 (Mus musculus [9]) [mg/kg] | minimal effective dose (Mus musculus [9]; read-out: MED) [mg/kg] | LD50 at 0.25 h [10] [mg/kg]
Br.NCC(N)CS (stereo unspecified) | 20 | 200 | 800 | – | – | – | – | – | – | – | –
Cl.NCCCC[C@H](N)CS | – | – | – | 80 | 50 | 75 | 13 | 450 | 10 | 25 | 88
